# Assay outcomes: PubChem, The Scripps Research Institute Molecular Screening Center
# An excerpt weighted towards active compounds, which were near 1.9% of everything screened.
# ASAP1 inh = inhibitors of human ASAP1 ArfGAP activity, primary screen, biochemical, fluorescence polarization | inhibition, % at 16.5 µM | 0.19% of 360,000 active | ASAP1-stimulated ARF1 GTP hydrolysis, GDP FP detection | Arf-GAP with SH3 domain, ANK repeat and PH domain-containing protein 1 (Homo sapiens), …; in the data active means inhibition above about 25%;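 further: 0% = vehicle with enzyme and substrate and 100% = no enzyme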
# PLC-beta3 inh = human PLC-beta3 inhibitors, primary screen, biochemical, fluorescence; Purified PLC-beta3, fluorogenic substrate; inhibition, % at 12.2 µM; 0.18% of 370,000 active; AID 720704, 2013; in the data active means inhibition above about 11%;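 further: 0% = median of compound wells on plate and 100% = full blocker control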
# Target sequence (Q01970 whole entry, looked up): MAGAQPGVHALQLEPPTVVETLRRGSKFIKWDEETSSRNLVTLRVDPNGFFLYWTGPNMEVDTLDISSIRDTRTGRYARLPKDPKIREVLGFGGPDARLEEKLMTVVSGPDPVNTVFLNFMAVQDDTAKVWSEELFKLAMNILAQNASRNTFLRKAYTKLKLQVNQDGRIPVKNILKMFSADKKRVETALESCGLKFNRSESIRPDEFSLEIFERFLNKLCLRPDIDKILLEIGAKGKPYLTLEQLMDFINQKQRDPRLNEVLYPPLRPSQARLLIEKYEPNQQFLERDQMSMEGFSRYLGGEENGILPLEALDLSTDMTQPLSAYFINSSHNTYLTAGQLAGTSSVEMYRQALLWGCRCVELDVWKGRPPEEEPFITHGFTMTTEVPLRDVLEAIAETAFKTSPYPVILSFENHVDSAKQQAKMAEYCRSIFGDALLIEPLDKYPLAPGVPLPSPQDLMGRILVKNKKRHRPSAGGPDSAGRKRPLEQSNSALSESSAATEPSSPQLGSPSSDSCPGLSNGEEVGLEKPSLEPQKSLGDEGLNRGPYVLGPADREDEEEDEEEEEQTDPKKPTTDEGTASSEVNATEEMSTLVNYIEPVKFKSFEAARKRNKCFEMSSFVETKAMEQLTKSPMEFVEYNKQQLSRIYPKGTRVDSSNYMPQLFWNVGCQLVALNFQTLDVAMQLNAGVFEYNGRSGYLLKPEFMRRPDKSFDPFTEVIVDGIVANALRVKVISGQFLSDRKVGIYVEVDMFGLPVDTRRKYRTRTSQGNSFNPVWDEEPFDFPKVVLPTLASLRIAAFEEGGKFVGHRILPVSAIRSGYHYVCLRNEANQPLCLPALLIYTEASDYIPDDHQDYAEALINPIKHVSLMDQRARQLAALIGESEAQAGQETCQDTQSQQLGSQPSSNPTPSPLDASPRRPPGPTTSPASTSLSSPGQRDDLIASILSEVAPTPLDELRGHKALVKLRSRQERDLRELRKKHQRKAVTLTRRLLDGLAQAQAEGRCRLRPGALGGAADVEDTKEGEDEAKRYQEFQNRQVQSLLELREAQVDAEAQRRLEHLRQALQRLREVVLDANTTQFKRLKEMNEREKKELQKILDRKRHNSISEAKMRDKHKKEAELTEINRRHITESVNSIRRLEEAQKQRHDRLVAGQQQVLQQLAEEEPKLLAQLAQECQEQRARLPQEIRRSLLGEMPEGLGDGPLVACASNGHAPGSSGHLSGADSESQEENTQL
# sPLA2-III inh = human group III sPLA2 inhibitors, primary screen, biochemical, QFRET, BODIPY PC-A2 liposome substrate. QFRET BODIPY PC-A2 liposome hydrolysis, fluorescence. Group 3 secretory phospholipase A2 (Homo sapiens), Q9NZ20. inhibition, % at 12.2 µM. 0.56% of 370,000 active. AID 743126, 2013;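 active means inhibition above mean plus 3 SD of compounds lying within the high and low control bounds, cut at about 19% in these data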;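 further: 0% = median of test compound wells and 100% = no enzyme DMSO wells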
# PLCg1 inh = PLC-gamma1 enzyme inhibitors, primary screen, biochemical, fluorescence, purified enzyme; 1-phosphatidylinositol 4,5-bisphosphate phosphodiesterase gamma-1 (Homo sapiens), P19174; fluorogenic substrate; inhibition, % at 12.2 µM; 0.84% of 370,000 active; in the data active means inhibition above about 9.5%
# ARFGAP1 inh = inhibitors of rat ARFGAP1 GAP activity, primary screen, biochemical, fluorescence polarization, GDP tracer. 0.26% of 360,000 active. inhibition, % at 16.5 µM. AID 651572, 2012. ADP-ribosylation factor GTPase-activating protein 1 (Rattus norvegicus), Q62848. Arfgap1-stimulated ARF1 GTP hydrolysis, GDP FP detection;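 active means inhibition above a per-plate limit, mean inhibition of low control wells plus 3 SD, cut at about 25% in these data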;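 further: 0% = DMSO wells with enzyme and 100% = wells lacking Arfgap1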
#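 System: truncated rat Arfgap1 GAP domain / Benchmarks: high control wells lacking Arfgap1, low control full reaction with DMSO / Times: compound-enzyme preincubation 20 min, reaction 120 min, detection 60 min, 25 °C / Repeats: one replicate per compound / Also added: human ARF1(Δ1-17)-GTP substrate / Measured by: Tracer-displacement fluorescence polarization with EDTA stop, 620/688 nm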
# sPLA2 confirm = human group III sPLA2 inhibitors, confirmation, biochemical, QFRET, triplicate; shares compounds with sPLA2-III inh; recombinant hGIII-sPLA2, BODIPY PC-A2 QFRET fluorescence; inhibition, % at 12.2 µM; 34% of 2,000 active; AID 743280, 2014;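 active means mean inhibition across triplicates above the hit cutoff set in the earlier primary screen, cut at about 19% in these data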;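 further: 0% = enzyme with DMSO and 100% = DMSO wells lacking enzyme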
# 535nm interf = 535nm fluorescence optical interference, confirmation, artefact control for HGIII-sPLA2 inhibitor project, biochemical, QFRET | 8.5% of 2,000 active | shares compounds with sPLA2-III inh | inhibition, % at 12.2 µM | AID 743282, 2014 | BODIPY FL product fluorescence interference;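 active means average inhibition above the solvent-only control mean plus 3 SD, cut at about 6% in these data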;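 further: 0% = DMSO with substrate plus product and 100% = DMSO with substrate alone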
# 535nm interf DR = 535nm fluorescence optical interference, dose response, artefact control for HGIII-sPLA2 inhibitor project, biochemical, QFRET; AID 743455, 2014; shares compounds with sPLA2-III inh; 240 tested, under 10 active; IC50, µM; BODIPY FL product fluorescence interference, cell-free;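 active means IC50 at or below 10 µM; inactive means IC50 above 10 µM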
# * marks the source's active call; other numbers are inactive results; i = inactive; · = not tested or not shown.
SMILES,ASAP1 inh,PLC-beta3 inh,sPLA2-III inh,PLCg1 inh,ARFGAP1 inh,sPLA2 confirm,535nm interf,others
Cc1cc(C)c2sc(NNC(=O)C3COc4ccccc4O3)nc2c1 (stereo not given),15.2,-5.0,28.2*,-1.3,-2.1,31.2*,1.0,535nm interf DR=>122
COc1ccc(C(=O)c2coc(-c3ccccc3C(=O)O)c2C(=O)O)cc1,3.5,-7.8,19.3*,6.2,3.1,-5.9,-2.8,
CCOC(=S)SCC(=O)Nc1nc(C)c(C)s1,5.8,-9.1,19.4*,1.0,13.0,-3.0,-7.7,
CC(C)C1C(=O)N(Cc2cn(CCC3OCCO3)nn2)CCS(=O)(=O)N1Cc1ccc(-c2ccccc2Cl)cc1 (stereo not given),7.6,3.1,-20.4,-1.8,9.1,·,·,
N#Cc1cccc(Cn2ccc3ccc(-c4ccc5ccn(Cc6ccccc6)c5c4)cc32)c1,·,-77.3,13.2,-54.2,·,·,·,
Cc1cc(C)cc(-c2c(C(=O)c3ccc(Br)cc3)[nH]c(N)c2C(=O)NCc2ccc(Cl)cc2)c1,·,-14.3,6.2,-8.8,·,·,·,
N=c1n(Cc2ccc(Cl)cc2)c2ccccc2n1CC(O)COc1ccccc1 (stereo not given),2.1,3.6,6.2,7.5,0.8,·,·,
O=C(Nc1nc2ncccn2c1-c1ccc(F)c(F)c1)C1CC1,·,i,1.8,i,·,·,·,
CCOc1ccc(NCC2CCOC(C)(C)C2)cc1 (stereo not given),-1.2,2.4,19.6*,3.2,4.4,11.5,-3.9,
CC1(C(=O)NCc2ccccc2)Cc2c(-c3cccc(C(N)=O)c3)ccnc2O1 (stereo not given),-5.2,0.9,-0.2,2.8,-9.6,·,·,
CCn1c(CSCc2ccc(Cl)cc2)n[nH]c1=S,-2.4,1.3,19.2*,4.7,-1.6,25.6*,3.0,
CC(=O)N(Cc1ccccc1)c1nccs1,-0.1,0.3,-5.8,3.4,3.3,·,·,
COc1cccc(/C=N/NC(=O)C(=O)Nc2ccccc2OC(F)(F)C(F)F)c1,-9.9,2.0,20.7*,7.6,13.4,5.1,-3.7,
CN(CC(=O)Nc1ccc(F)c(F)c1F)C(=O)C1CCCCC1,-1.6,-4.1,13.4,7.6,-3.6,·,·,
COc1ccc(/C=C/C(=O)NC(=S)NNC(=O)c2ccco2)cc1,3.2,-21.9,24.9*,-17.6,-2.2,52.8*,-8.4,535nm interf DR=>122
Cn1c(=O)c2[nH]c(=S)n(Cc3ccccc3)c2n(C)c1=O,3.1,-1.5,23.0*,-2.2,3.2,7.5,1.2,
CC(=O)OCC1OC(n2cc(F)c(=O)[nH]c2=O)C(OC(C)=O)C1OC(C)=O (stereo not given),-5.2,-3.8,19.5*,-3.2,6.9,0.9,-6.7,
Cc1ccc(NC(=O)Cc2c(F)cccc2Cl)cc1S(=O)(=O)N1CCOCC1,5.1,4.7,-3.0,1.2,-5.5,·,·,
c1cc(-c2nnc3n2N=C(c2ccc4c(c2)OCO4)CS3)ccn1,·,0.5,21.8*,4.5,·,-0.2,-10.0,
CCOc1ccc(-n2c(N)c(-c3nc4ccccc4[nH]3)sc2=S)cc1,3.5,-34.6,20.4*,-23.6,8.3,32.8*,1.9,535nm interf DR=>122
C[C@H](CO)N1C[C@H](C)[C@@H](CN(C)C(=O)Nc2ccc(C(F)(F)F)cc2)Oc2c(NC(=O)c3ccncc3)cccc2C1=O,-2.0,2.7,3.3,0.1,3.4,·,·,
Cn1cnnc1Sc1ccc(/C=C(\CCC(=O)O)c2nc3ccccc3s2)cc1[N+](=O)[O-],5.2,-2.2,-9.4,4.2,-6.5,·,·,
COc1ccc(Cn2cc(COC(=O)NCCc3c[nH]c4ccccc34)nn2)cc1,·,-3.0,-75.3,0.3,·,·,·,
O=C(NNc1nc(-c2ccc(Cl)cc2)cs1)c1ccco1,-0.7,-19.4,45.4*,-8.9,-8.8,38.0*,10.5*,
O=C(OC12CCCN(C1)/C(=C/c1cccc(Cl)c1)C2)c1ccno1 (stereo not given),·,-2.7,-2.0,-0.6,·,·,·,
SMILES,ASAP1 inh,PLC-beta3 inh,sPLA2-III inh,PLCg1 inh,ARFGAP1 inh,sPLA2 confirm,535nm interf,others
COc1ccc(NS(=O)(=O)c2ccc3ccccc3c2)c2ncccc12,-0.4,-59.0,28.4*,-66.5,9.8,14.5,-1.2,
CCOC(=O)c1cnc(-n2[nH]c(C)c(Cc3ccccc3)c2=O)[nH]c1=O,-1.0,-5.6,23.1*,-5.5,1.7,19.8*,-4.9,
COc1ccc(OCc2cc(C(=O)NC(C)Cc3cccnc3)no2)c(Cl)c1 (stereo not given),-12.0,-4.9,-2.3,1.6,-7.6,·,·,
O=C(NC1CCCC1)[C@@H]1CSC2c3ccccc3C(=O)N21 (stereo not given in full),9.9,-7.8,-1.9,3.5,0.6,·,·,
Cc1ccc(-n2c(SCC(=O)NN=Cc3ccc(-c4ccccc4)cc3)nnc2-c2ccccc2)cc1,·,1.4,6.3,3.0,·,·,·,
O=C(O)c1cccc(Nc2ccc3nonc3c2[N+](=O)[O-])c1,-4.3,-10.0,20.0*,1.1,5.3,1.8,-5.9,
O=C(Nc1ccc(Cl)cc1C(=O)N1CCOCC1)c1ccco1,-2.5,-4.0,19.9*,6.2,11.7,2.0,-4.3,
Cc1ccn2c(Nc3ccccc3C)c(-c3ccccn3)nc2c1,-10.8,-14.8,20.8*,-7.4,13.4,30.1*,-20.7,535nm interf DR=>122
O=C(Oc1ccc(/C=N/NC(=O)c2ccccc2F)cc1)c1ccccc1,5.2,-2.4,8.0,5.5,6.2,·,·,
CCC(=O)Nc1ccc2c(c1)C(=O)N(C)[C@@H]1CC[C@@H](CC(=O)NCc3ccc(OC)cc3)O[C@H]1CO2,·,-4.1,19.3*,3.4,·,0.6,-5.2,
O=C(COC(=O)c1cccs1)Nc1cccc(S(=O)(=O)N2CCOCC2)c1,-6.3,1.9,-6.6,0.0,-7.9,·,·,
O=C(/C=C/c1cccs1)NC(=S)NNC(=O)c1ccccc1O,3.8,1.3,42.2*,-2.9,-14.7,32.2*,2.8,535nm interf DR=>122
Cc1ccc(O)c(N=Cc2cc(Cc3ccccc3)cc([N+](=O)[O-])c2O)c1,1.6,-4.6,25.1*,6.7,-17.6,22.7*,7.8*,
COc1ccc(N2C(=O)C(Cl)=C(Nc3ccccc3O)C2=O)cc1,-23.0,2.8,-6.1,-0.1,-6.9,·,·,
CC(=O)N1N=C(c2ccc(C(C)(C)C)cc2)OC1(C)C,-14.4,0.6,20.3*,-3.7,3.5,2.5,-17.4,
Cc1ccc(NC(=S)NC2CCCC2)c(C)c1,7.0,-2.0,19.3*,2.9,-3.0,16.8,-1.9,
COCC(=O)Nc1ccc2c(c1)C(=O)N(C)[C@@H]1CC[C@@H](CC(=O)OC)O[C@H]1CO2,·,-1.7,6.2,-2.4,·,·,·,
O=C1c2ccccc2C(=O)c2c(NCCCN(CCO)CCO)cccc21,4.9,-0.5,19.8*,3.4,-7.6,31.3*,-7.3,535nm interf DR=>122
